What was measured:
Canavalia ensiformis = assay: Inhibition of jack beans alpha-mannosidase assessed as production of p-nitrophenol at 1000 uM by spectrophotometry
In short: (§1)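 p-Nitrophenyl glycoside matched to each enzyme, 2 mM, with enzyme at that enzyme's optimum pH: Penicillium decumbens α-L-rhamnosidase pH 4.0, bovine liver β-galactosidase pH 6.8, coffee bean α-galactosidase pH 6.5, jack bean α-mannosidase pH 4.5, snail β-mannosidase pH 4.5. Stopped with 400 mM Na2CO3; released p-nitrophenol read at 400 nm.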

[1] = biological target: T1, Lysosomal acid glucosylceramidase (Homo sapiens) (UniProt P04062); settings: 1000 uM
T1 sequence (whole entry): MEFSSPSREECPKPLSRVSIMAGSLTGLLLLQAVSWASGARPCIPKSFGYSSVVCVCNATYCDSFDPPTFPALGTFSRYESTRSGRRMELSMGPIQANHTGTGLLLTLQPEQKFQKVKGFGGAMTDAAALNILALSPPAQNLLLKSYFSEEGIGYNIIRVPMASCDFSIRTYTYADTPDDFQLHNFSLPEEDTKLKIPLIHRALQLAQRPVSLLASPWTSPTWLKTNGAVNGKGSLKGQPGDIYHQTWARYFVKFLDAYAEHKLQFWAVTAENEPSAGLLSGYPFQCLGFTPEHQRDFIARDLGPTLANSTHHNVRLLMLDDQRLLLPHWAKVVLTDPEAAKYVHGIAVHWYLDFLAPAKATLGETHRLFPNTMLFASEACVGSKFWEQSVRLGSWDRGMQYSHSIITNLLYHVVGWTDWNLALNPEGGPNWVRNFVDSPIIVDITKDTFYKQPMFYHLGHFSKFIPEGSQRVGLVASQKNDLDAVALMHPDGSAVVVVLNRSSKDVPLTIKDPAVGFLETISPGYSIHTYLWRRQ

[2] = biological target: T2, Tissue alpha-L-fucosidase (Bos taurus) (UniProt Q2KIM0); settings: 1000 uM
T2 sequence (whole entry): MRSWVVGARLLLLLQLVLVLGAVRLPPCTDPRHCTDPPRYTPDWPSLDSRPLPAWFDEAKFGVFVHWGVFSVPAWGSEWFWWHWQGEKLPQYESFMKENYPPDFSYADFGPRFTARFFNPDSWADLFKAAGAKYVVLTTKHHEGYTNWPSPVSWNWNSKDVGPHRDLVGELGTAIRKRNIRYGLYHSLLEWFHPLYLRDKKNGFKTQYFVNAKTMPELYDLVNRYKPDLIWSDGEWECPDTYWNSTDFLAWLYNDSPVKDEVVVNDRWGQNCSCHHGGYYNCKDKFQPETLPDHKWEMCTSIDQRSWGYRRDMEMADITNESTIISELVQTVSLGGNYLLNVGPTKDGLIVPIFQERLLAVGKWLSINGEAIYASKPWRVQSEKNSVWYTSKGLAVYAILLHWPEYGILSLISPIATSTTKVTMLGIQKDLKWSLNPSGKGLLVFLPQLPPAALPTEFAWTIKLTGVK

Oryza sativa = settings: 1000 uM
Prunus dulcis = settings: 1000 uM
[3] = Inhibition of rat intestinal cellobiase assessed as production of p-nitrophenol by spectrophotometry
Helix pomatia = assay: Inhibition of snail beta-mannosidase assessed as production of p-nitrophenol at 1000 uM by spectrophotometry; in short: as §1
[4] = biological target: Sucrase-isomaltase, intestinal (Rattus norvegicus) (UniProt P23739); settings: 1000 uM
[5] = biological target: Lactase/phlorizin hydrolase (Rattus norvegicus, UniProt Q02401); assay: Inhibition of rat intestinal lactase assessed as production of p-nitrophenol by spectrophotometry
Penicillium decumbens = assay: Inhibition of Penicillium decumbens alpha-L-rhamnosidase assessed as production of p-nitrophenol at 1000 uM by spectrophotometry; in short: as §1
[6] = biological target: T3, Beta-galactosidase (Bos taurus) (UniProt Q58D55); assay: Inhibition of bovine liver beta-galactosidase assessed as production of p-nitrophenol at 1000 uM by spectrophotometry; in short: as §1
T3 sequence (whole entry): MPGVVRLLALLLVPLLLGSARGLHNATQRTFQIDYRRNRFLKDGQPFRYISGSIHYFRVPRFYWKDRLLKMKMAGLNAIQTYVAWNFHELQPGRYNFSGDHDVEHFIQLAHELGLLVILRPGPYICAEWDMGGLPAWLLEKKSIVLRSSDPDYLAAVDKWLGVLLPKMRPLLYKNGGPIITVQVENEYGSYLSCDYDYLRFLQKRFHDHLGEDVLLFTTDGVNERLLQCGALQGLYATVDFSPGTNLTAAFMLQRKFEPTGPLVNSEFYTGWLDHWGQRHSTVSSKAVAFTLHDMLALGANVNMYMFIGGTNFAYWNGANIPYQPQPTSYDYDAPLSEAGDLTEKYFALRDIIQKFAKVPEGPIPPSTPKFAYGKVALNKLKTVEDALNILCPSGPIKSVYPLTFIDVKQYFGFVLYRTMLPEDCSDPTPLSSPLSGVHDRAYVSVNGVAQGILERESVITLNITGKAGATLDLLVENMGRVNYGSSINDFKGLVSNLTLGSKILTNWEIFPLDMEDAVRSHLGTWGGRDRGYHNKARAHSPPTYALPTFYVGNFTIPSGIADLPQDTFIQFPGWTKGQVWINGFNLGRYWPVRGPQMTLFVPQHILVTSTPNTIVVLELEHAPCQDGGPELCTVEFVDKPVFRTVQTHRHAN

Rattus norvegicus [7] = species on record: Rattus norvegicus; settings: 1000 uM
[8] = biological target: Sucrase-isomaltase, intestinal (Rattus norvegicus) (UniProt P23739); settings: 1000 uM; remark: listed apart in the source
[9] = biological target: T4, Glucosylceramidase (Bos taurus) (UniProt Q2KHZ8); assay: Inhibition of bovine liver beta-glucosidase assessed as production of p-nitrophenol using p-nitrophenyl glycoside as substrate at 1000 uM by spectrophotometry
T4 sequence (whole entry): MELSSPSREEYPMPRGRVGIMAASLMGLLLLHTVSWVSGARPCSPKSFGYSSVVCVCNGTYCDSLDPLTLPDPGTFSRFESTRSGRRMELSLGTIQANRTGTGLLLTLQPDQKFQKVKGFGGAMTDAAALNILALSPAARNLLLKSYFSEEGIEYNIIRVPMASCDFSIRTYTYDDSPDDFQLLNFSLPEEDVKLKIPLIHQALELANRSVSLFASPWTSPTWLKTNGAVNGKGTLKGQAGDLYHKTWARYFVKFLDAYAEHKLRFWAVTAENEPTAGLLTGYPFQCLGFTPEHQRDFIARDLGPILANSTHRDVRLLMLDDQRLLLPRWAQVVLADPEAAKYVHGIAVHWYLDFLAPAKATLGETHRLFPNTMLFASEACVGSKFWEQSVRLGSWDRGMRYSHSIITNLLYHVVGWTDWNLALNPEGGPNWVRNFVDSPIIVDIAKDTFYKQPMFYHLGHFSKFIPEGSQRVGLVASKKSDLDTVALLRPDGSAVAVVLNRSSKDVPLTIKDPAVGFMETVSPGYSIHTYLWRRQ

Coffea = assay: Inhibition of coffee beans alpha-galactosidase assessed as production of p-nitrophenol at 1000 uM by spectrophotometry; in short: as §1
[10] = Inhibition of almond beta-glucosidase assessed as production of p-nitrophenol using p-nitrophenyl glycoside as substrate by spectrophotometry
Beta-galactosidase = biological target: T5, Beta-galactosidase (Bos taurus, UniProt Q58D55); assay: Inhibition of bovine liver beta-galactosidase assessed as production of p-nitrophenol by spectrophotometry
T5 sequence (Q58D55 whole entry): T3 sequence (whole entry)

[11] = biological target: Sucrase-isomaltase, intestinal (Rattus norvegicus, UniProt P23739); assay: Inhibition of rat intestinal sucrase assessed as release of D-glucose at by spectrophotometry
Rattus norvegicus [12] = species on record: Rattus norvegicus; assay: Inhibition of rat intestinal cellobiase assessed as production of p-nitrophenol at 1000 uM by spectrophotometry
[13] = biological target: Lactase/phlorizin hydrolase (Rattus norvegicus) (UniProt Q02401); settings: 1000 uM
[14] = Inhibition of rice alpha-glucosidase assessed as production of D-glucose using maltose as substrate after 10 to 30 mins by spectrophotometry; design: species or system Oryza sativa
In short: (§2)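 Enzymes were rice α-glucosidase at pH 5.0 and rat small-intestine brush border membranes (Kessler method) at pH 5.8. Each reaction contained 25 mM maltose and enzyme and was incubated 10–30 min at 37 °C. Reactions were stopped by heating at 100 °C for 3 min, then centrifuged. Released D-glucose was measured with a glucose test reagent by absorbance at 505 nm.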

[15] = Inhibition of rat intestinal maltase assessed as production of D-glucose using maltose as substrate after 10 to 30 mins by spectrophotometry; in short: as §2

Chain of Sucrase-isomaltase, intestinal (Rattus norvegicus) (P23739 1-1013 limits assumed): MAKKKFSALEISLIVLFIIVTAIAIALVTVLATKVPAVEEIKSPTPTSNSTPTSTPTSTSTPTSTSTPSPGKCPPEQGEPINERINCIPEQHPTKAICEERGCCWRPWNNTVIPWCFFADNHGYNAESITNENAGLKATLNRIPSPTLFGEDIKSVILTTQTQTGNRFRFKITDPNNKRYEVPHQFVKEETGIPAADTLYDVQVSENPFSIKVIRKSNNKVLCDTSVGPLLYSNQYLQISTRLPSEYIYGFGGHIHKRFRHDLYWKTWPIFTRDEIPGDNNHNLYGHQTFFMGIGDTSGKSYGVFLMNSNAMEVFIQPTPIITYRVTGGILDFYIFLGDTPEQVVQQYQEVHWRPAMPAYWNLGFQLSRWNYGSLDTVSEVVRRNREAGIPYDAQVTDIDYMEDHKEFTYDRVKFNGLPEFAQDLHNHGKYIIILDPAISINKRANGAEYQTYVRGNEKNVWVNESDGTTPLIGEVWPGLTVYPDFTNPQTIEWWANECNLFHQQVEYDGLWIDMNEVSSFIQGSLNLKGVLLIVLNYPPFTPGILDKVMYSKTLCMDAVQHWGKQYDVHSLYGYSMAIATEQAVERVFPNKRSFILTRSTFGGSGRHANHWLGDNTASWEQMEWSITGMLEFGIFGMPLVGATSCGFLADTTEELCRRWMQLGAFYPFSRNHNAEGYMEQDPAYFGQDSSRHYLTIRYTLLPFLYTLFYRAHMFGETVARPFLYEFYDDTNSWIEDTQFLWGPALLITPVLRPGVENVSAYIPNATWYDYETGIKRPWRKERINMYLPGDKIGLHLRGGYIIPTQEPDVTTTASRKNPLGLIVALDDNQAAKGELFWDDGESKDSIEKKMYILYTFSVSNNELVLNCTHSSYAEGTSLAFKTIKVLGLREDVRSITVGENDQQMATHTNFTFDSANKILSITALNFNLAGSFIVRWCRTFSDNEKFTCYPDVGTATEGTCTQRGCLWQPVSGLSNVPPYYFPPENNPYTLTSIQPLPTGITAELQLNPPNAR
Chain of Sucrase-isomaltase, intestinal (Rattus norvegicus) (P23739 1014-1841 limits assumed): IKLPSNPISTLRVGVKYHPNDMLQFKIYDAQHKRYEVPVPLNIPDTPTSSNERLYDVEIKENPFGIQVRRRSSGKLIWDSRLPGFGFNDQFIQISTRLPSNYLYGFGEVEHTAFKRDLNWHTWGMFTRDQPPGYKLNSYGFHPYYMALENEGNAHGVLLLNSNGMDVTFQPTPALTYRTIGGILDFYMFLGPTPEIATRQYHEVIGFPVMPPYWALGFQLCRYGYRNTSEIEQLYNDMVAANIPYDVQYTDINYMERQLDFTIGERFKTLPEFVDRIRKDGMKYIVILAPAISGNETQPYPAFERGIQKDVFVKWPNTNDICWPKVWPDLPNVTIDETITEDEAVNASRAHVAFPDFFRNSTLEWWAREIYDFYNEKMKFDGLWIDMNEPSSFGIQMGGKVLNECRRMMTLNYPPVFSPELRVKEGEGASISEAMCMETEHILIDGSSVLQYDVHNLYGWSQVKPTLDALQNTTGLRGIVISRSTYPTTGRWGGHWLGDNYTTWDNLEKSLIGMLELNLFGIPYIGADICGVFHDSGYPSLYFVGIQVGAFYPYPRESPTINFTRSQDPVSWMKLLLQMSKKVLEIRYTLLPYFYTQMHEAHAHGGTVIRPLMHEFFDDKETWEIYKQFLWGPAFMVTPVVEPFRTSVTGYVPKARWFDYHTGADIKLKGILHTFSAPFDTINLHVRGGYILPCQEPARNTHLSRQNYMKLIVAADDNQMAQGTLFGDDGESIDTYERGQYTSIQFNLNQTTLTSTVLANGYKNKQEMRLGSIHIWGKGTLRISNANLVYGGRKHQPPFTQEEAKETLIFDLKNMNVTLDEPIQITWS
Chain of Lactase/phlorizin hydrolase (Rattus norvegicus) (Q02401 868-1928 limits assumed): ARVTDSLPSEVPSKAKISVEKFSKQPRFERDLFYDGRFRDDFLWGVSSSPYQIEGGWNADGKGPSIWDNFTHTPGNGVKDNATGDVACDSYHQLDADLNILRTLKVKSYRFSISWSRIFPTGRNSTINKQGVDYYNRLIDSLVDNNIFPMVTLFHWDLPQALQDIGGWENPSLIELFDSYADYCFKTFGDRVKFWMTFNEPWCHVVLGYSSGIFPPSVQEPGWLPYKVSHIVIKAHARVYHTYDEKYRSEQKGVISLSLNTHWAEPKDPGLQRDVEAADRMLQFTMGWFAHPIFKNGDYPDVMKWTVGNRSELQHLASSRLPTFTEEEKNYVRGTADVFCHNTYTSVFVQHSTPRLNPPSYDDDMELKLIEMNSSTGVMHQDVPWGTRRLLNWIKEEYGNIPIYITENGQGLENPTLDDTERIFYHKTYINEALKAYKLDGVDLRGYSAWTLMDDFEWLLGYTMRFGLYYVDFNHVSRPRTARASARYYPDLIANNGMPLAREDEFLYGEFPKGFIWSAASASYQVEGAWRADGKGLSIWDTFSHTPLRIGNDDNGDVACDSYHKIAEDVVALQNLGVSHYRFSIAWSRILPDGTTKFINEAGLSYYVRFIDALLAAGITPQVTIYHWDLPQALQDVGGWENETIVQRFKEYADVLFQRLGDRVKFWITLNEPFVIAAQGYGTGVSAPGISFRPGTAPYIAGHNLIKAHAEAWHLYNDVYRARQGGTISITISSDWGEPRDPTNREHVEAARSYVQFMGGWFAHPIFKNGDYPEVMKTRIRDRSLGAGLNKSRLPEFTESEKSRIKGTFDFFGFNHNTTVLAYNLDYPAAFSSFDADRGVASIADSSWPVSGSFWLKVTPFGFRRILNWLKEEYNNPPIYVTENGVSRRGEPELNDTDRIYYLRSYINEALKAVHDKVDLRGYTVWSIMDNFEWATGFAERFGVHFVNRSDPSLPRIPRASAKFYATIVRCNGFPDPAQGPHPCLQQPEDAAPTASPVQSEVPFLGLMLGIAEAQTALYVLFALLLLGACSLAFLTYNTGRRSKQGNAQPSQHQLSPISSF
Chain of Lactase/phlorizin hydrolase (Q02401 868-1928 limits assumed): as above
Chain of Sucrase-isomaltase, intestinal (P23739 1-1013 limits assumed): as the sequence (P23739 1-1013 limits assumed) above
Chain of Sucrase-isomaltase, intestinal (P23739 1014-1841 limits assumed): as the sequence (P23739 1014-1841 limits assumed) above

Row | inhibition (Canavalia ensiformis) [%] | inhibition [1] [%] | inhibition [2] [%] | inhibition (Oryza sativa) [%] | inhibition (Prunus dulcis) [%] | inhibition (Helix pomatia) [%] | inhibition [4] [%] | IC50 [5] [µM] | inhibition (Penicillium decumbens) [%] | inhibition [6] [%] | inhibition (Rattus norvegicus [7]) [%] | inhibition [8] [%] | inhibition [9] [%] | inhibition (Coffea) [%] | IC50 [10] [µM] | inhibition (Rattus norvegicus [12]) [%] | inhibition [13] [%] | SMILES | further results
1 | < 50 | < 50 | < 50 |  | < 50 | < 50 | < 50 |  | < 50 | < 50 |  | < 50 | < 50 | < 50 |  | < 50 | < 50 | OC[C@@H]1NCC[C@@H](O)[C@@H]1O | IC50 [14]: 980 µM; IC50 [15]: 668 µM
2 | < 50 | < 50 | < 50 | < 50 | < 50 | < 50 | < 50 |  | < 50 | < 50 | < 50 | < 50 | < 50 | < 50 |  | < 50 | < 50 | OC[C@@H]1NCC[C@H](O)[C@H]1O | 
3 | < 50 | < 50 | < 50 |  |  | < 50 | < 50 | 4.3 | < 50 |  | < 50 | < 50 |  | < 50 | 120 |  |  | OC[C@H]1NCC[C@H](O)[C@@H]1O | IC50 [14]: 120 µM; IC50 [3]: 39 µM
4 | < 50 | < 50 | < 50 | < 50 | < 50 | < 50 |  |  | < 50 | < 50 | < 50 |  | < 50 | < 50 |  | < 50 | < 50 | OC[C@H]1NCC[C@H](O)[C@H]1O | 

Further lines, the compound ahead of its results:

Row | SMILES | inhibition (Canavalia ensiformis) [%] | inhibition [1] [%] | inhibition [2] [%] | inhibition (Oryza sativa) [%] | inhibition (Prunus dulcis) [%] | inhibition (Helix pomatia) [%] | inhibition [4] [%] | IC50 [5] [µM] | inhibition (Penicillium decumbens) [%] | inhibition [6] [%] | inhibition (Rattus norvegicus [7]) [%] | inhibition [8] [%] | inhibition [9] [%] | inhibition (Coffea) [%] | IC50 [10] [µM] | inhibition (Rattus norvegicus [12]) [%] | inhibition [13] [%] | further results
5 | OC[C@H]1CNC[C@H](O)[C@H]1O | < 50 | < 50 | < 50 | < 50 | < 50 | < 50 | < 50 | 211 | < 50 | < 50 | < 50 | < 50 | < 50 | < 50 |  |  |  | IC50 [3]: 912 µM
6 | OC[C@H]1CNC[C@H](O)[C@@H]1O | < 50 |  | < 50 | < 50 |  | < 50 | < 50 | 52 | < 50 | < 50 | < 50 | < 50 | < 50 | < 50 | 443 |  |  | IC50 [3]: 334 µM
7 | OC[C@@H]1CNC[C@H](O)[C@H]1O | < 50 |  | < 50 | < 50 |  | < 50 |  | 20 | < 50 |  | < 50 |  |  | < 50 | 236 |  |  | IC50 (Beta-galactosidase): 821 µM; IC50 [11]: 34 µM
8 | OC[C@@H]1NCC[C@H](O)[C@@H]1O | < 50 | < 50 | < 50 | < 50 | < 50 | < 50 | < 50 |  | < 50 | < 50 | < 50 | < 50 | < 50 | < 50 |  | < 50 | < 50 | 
9 | OC[C@@H]1CNC[C@@H](O)[C@H]1O | < 50 | < 50 | < 50 | < 50 | < 50 | < 50 | < 50 | 469 | < 50 | < 50 | < 50 | < 50 | < 50 | < 50 |  | < 50 |  | 
10 | OC[C@@H]1NC[C@@H](O)[C@H](O)[C@H]1O | < 50 |  |  |  |  | < 50 |  |  | < 50 |  |  |  | < 50 | < 50 | 980 | < 50 |  | IC50 [14]: 4.3 µM; IC50 [15]: 28 µM
11 | OC[C@@H]1CNC[C@@H](O)[C@@H]1O | < 50 | < 50 | < 50 | < 50 | < 50 | < 50 | < 50 | 646 | < 50 |  | < 50 | < 50 |  | < 50 |  | < 50 |  | IC50 (Beta-galactosidase): 389 µM

— ChEMBL document CHEMBL1817562, “Docking and SAR studies of D- and L-isofagomine isomers as human β-glucocerebrosidase inhibitors” (Bioorg Med Chem, 2011)
